Test results: ChEMBL document CHEMBL4312027, “Synthesis, characterization, and biological activity of a triphenylphosphonium-containing imidazolium salt against select bladder cancer cell lines” (Eur J Med Chem, 2020)
Activity calls are given as the source filed them. The rule behind the calls is not given here.

What was measured:
RT-4 = test: Growth inhibition of human RT4 cells at 500 uM measured after 1 hr by Celltiter-Glo luminescent cell viability assay relative to control; format: functional; details: RT-4, 1 h, read-out: GI
Procedure, shortened: (§1)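 Cells seeded 10000/well, 24 h, then exposed in ATCC-recommended medium to 62.5–2000 μM (two-fold steps) or vehicle for the set time (5–60 min), then normal medium. After 24 h, plates equilibrated 30 min at room temperature, CellTiter-Glo added, 2 min at room temperature, luminescence read. Survival relative to vehicle control; quadruplicate.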

RT-112 [1] = test: Growth inhibition of human RT112 cells at 500 uM measured after 1 hr by Celltiter-Glo luminescent cell viability assay relative to control; format: functional; details: RT-112, 1 h, read-out: GI; procedure, shortened: as §1
RT-112 [2] = test: Growth inhibition of human RT112 cells at 250 uM measured after 5 to 60 mins by Celltiter-Glo luminescent cell viability assay; format: functional, cell-based
TCC-SUP = test: Growth inhibition of human TCCSUP cells measured after 1 hr by Celltiter-Glo luminescent cell viability assay; format: functional; procedure, shortened: as §1
SW780 = test: Growth inhibition of human SW780 cells measured after 1 hr by Celltiter-Glo luminescent cell viability assay; format: functional; details: SW780, 1 h; procedure, shortened: as §1
[3] = Solubility of compound in water; format: physicochemical
RPMI-8226 = test: Growth inhibition of human RPMI8226 cells assessed as growth percent at 10 uM incubated for 48 hrs by sulforhodamine B assay relative to control; format: functional; details: RPMI-8226, 48 h, read-out: Activity
A549 = test: Growth inhibition of human A549/ATCC cells assessed as growth percent at 10 uM incubated for 48 hrs by sulforhodamine B assay relative to control; format: functional; details: A549, 48 h, read-out: Activity
NCI-H226 = test: Growth inhibition of human NCI-H226 cells assessed as growth percent at 10 uM incubated for 48 hrs by sulforhodamine B assay relative to control; format: functional; details: NCI-H226, 48 h, read-out: Activity
NCI-H460 = test: Growth inhibition of human NCI-H460 cells assessed as growth percent at 10 uM incubated for 48 hrs by sulforhodamine B assay relative to control; format: functional; details: NCI-H460, 48 h, read-out: Activity
COLO 205 = test: Growth inhibition of human COLO205 cells assessed as growth percent at 10 uM incubated for 48 hrs by sulforhodamine B assay relative to control; format: functional; details: COLO 205, 48 h, read-out: Activity
HCT-116 = test: Growth inhibition of human HCT116 cells assessed as growth percent at 10 uM incubated for 48 hrs by sulforhodamine B assay relative to control; format: functional; details: HCT-116, 48 h, read-out: Activity
KM12 = test: Growth inhibition of human KM12 cells assessed as growth percent at 10 uM incubated for 48 hrs by sulforhodamine B assay relative to control; format: functional; details: KM12, 48 h, read-out: Activity
SF-295 = test: Growth inhibition of human SF295 cells assessed as growth percent at 10 uM incubated for 48 hrs by sulforhodamine B assay relative to control; format: functional; details: SF-295, 48 h, read-out: Activity
LOX IMVI = test: Growth inhibition of human LOXIMVI cells assessed as growth percent at 10 uM incubated for 48 hrs by sulforhodamine B assay relative to control; format: functional; details: read-out: Activity
MDA-MB-435 = test: Growth inhibition of human MDA-MB-435 cells assessed as growth percent at 10 uM incubated for 48 hrs by sulforhodamine B assay relative to control; format: functional; details: MDA-MB-435, 48 h, read-out: Activity
SK-MEL-2 = test: Growth inhibition of human SK-MEL-2 cells assessed as growth percent at 10 uM incubated for 48 hrs by sulforhodamine B assay relative to control; format: functional; details: SK-MEL-2, 48 h, read-out: Activity
A498 = test: Growth inhibition of human A498 cells assessed as growth percent at 10 uM incubated for 48 hrs by sulforhodamine B assay relative to control; format: functional; details: A498, 48 h, read-out: Activity
ACHN = test: Growth inhibition of human ACHN cells assessed as growth percent at 10 uM incubated for 48 hrs by sulforhodamine B assay relative to control; format: functional; details: read-out: Activity
Hs-578T = test: Growth inhibition of human Hs 578T cells assessed as growth percent at 10 uM incubated for 48 hrs by sulforhodamine B assay relative to control; format: functional; details: read-out: Activity
BT-549 = test: Growth inhibition of human BT549 cells assessed as growth percent at 10 uM incubated for 48 hrs by sulforhodamine B assay relative to control; format: functional; details: BT-549, 48 h, read-out: Activity
T47D = test: Growth inhibition of human T47D cells assessed as growth percent at 10 uM incubated for 48 hrs by sulforhodamine B assay relative to control; format: functional; details: read-out: Activity
RT-112 [4] = test: Induction of apoptosis in human RT112 cells assessed as caspase 9 cleavage at 500 uM incubated for 1 hr and measured immediately after treatment by Western blot analysis; format: functional, cell-based
Procedure, shortened: (§2)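 RT112 seeded 300,000/well; after 24 h, 250 or 500 μM or vehicle. Cells plus floating debris harvested immediately or 24 h after treatment, lysed in RIPA with protease inhibitors. About 30 μg protein heated 10 min at 95 °C with DTT, run on SDS-PAGE. Immunoblotted for PARP and caspase 9, Ran as loading control, ECL detection.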

[5] = Toxicity in anesthetized female mouse model assessed as inflammation at 750 to 1500 uM administered via intravesical instillation after bladder evacuation treated for 1 hr followed by repetition of the treatment after 24 hrs and measured at 24 hrs after final treatment; details: in vivo, other
Procedure, shortened: (§3)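 Female mice anesthetized, 1–3% isoflurane. Bladder evacuated, then 100 μL of 750 or 1500 μM in 10% DMSO/PBS (or vehicle) instilled by 24G angiocatheter. Catheter left in place for a 1 h dwell. Repeated after 24 h; mice sacrificed 24 h after final dose. Bladder histology read for urothelial height and layers.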

Mus musculus = test: Induction of urothelium exfoliation in anesthetized female mouse model assessed as decrease in urothelial cell height at 750 to 1500 uM administered via intravesical instillation after bladder evacuation treated for 1 hr followed by repetition of the treatment after 24 hrs and measured at 24 hrs after final treatment by hematoxylin and eosin staining based analysis; format: organism-based; details: in vivo, other; procedure, shortened: as §3
RT-112 [6] = test: Cell cycle arrest in human RT112 cells assessed as cell accumulation at sub-G1 phase at 500 uM incubated for 1 hr measured after culturing in normal medium for 24 hrs by propidium iodide/RNase staining based FACScan flow cytometry analysis; format: functional
Procedure, shortened: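 Seeded at 300,000 cells/well in triplicate per treatment; 24 h later exposed to 250 or 500 μM or vehicle for 1 h. After 24 h in normal media, media plus cells were collected, washed, fixed in cold 70% ethanol (4 °C, 30 min), treated with phosphate citric acid buffer, stained with PI/RNase and gated for sub-G1 by flow cytometry.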

RT-112 [7] = test: Induction of apoptosis in human RT112 cells assessed as increase in PARP cleavage at 500 uM incubated for 1 hr measured at 24 hrs after treatment by Western blot analysis; format: functional, cell-based; procedure, shortened: as §2

Compound: [Br-].[Br-].c1ccc([P+](CCCc2n(Cc3ccc4ccccc4c3)c3ccccc3[n+]2Cc2ccc3ccccc3c2)(c2ccccc2)c2ccccc2)cc1
- inhibition of growth at 500 µM (RT-4): 100%
- inhibition of growth at 500 µM (RT-112 [1]): 100%
- growth inhibition (GI) (RT-112 [2]): Active
- GI50 (TCC-SUP): 240 µM
- GI50 (SW780): 200 µM
- solubility [3]: 8000 µg/mL
- growth at 10 µM (RPMI-8226): 6.9%
- growth at 10 µM (A549): 80.2%
- growth at 10 µM (NCI-H226): 83.5%
- growth at 10 µM (NCI-H460): 34.8%
- growth at 10 µM (COLO 205): 44.7%
- growth at 10 µM (HCT-116): 24.2%
- growth at 10 µM (KM12): 32.2%
- growth at 10 µM (SF-295): 41.1%
- growth at 10 µM (LOX IMVI): 13.8%
- growth at 10 µM (MDA-MB-435): 25.2%
- growth at 10 µM (SK-MEL-2): 100%
- growth at 10 µM (A498): 67.2%
- growth at 10 µM (ACHN): 81.4%
- growth at 10 µM (Hs-578T): 68.6%
- growth at 10 µM (BT-549): 68.1%
- growth at 10 µM (T47D): 56.9%
- Activity (RT-112 [4]): inactive
- Activity [5]: Non-Toxic
- Activity (Mus musculus): Non-Toxic
- Activity (RT-112 [6]): inactive
- Activity (RT-112 [7]): Active
